How the values were obtained:
[1] = Partition coefficient (logD6.5); conditions: octanol/water, pH 6.5
[2] = Partition coefficient (logD7.4); conditions: octanol/water, pH 7.4
[3] = biological target: T1, Renin (Homo sapiens, UniProt P00797); assay: Tested in vitro for its ability to inhibit the human plasma renin at pH of 7.4; assay type: cell-free
T1 sequence (P00797 whole entry): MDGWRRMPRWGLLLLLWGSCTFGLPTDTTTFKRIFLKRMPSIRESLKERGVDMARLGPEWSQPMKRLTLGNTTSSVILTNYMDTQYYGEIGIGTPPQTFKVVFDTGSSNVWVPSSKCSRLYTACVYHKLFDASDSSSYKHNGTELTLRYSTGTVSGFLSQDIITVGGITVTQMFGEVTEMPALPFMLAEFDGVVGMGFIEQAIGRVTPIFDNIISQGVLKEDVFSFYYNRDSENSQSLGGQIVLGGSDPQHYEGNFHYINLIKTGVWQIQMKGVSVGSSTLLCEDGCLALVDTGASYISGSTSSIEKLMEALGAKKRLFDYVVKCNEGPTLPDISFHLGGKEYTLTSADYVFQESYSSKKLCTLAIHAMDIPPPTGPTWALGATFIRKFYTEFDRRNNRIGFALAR

[4] = biological target: T1, Renin; assay: Tested in vitro for its ability to inhibit the human plasma renin; assay type: cell-free
Method in brief: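 IC50 against renin in plasma from the named species (dog, ferret, human, rat); single determination in most cases.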

[5] = Average area under curve for the compound at 10 mg/kg dose after intraduodenal administration to rat; conditions: in vivo
[6] = Average area under curve for the compound at 1 mg/kg dose after intravenous administration to rat; conditions: in vivo
[7] = Oral bioavailability in rat; conditions: in vivo, intraduodenal, 10 mg/kg
[8] = Average peak plasma concentration of compound after 10 mg/kg intraduodenal administration to rat; conditions: plasma
[9] = Average peak plasma concentration of compound after 1 mg/kg intravenous administration to rat; conditions: plasma

| SMILES | logD [1] | logD [2] | IC50 [3] | IC50 [4] | also measured |
| --- | --- | --- | --- | --- | --- |
| CCCC[C@H](O[C@@H](Cc1ccccc1)C(=O)N1CCC(OCOC)CC1)C(=O)N[C@@H](CC1CCCCC1)[C@@H](O)C[C@H](C(=O)NCCNc1n[nH]c(N)n1)C(C)C | 3.9 | 4 | 1.1 nM |  |  |
| CCCC[C@H](O[C@@H](Cc1ccccc1)C(=O)N1CCC(OCOC)CC1)C(=O)N[C@@H](CC1CCCCC1)[C@@H](O)C[C@H](C(=O)NCCNC(N)=NC#N)C(C)C | > 5 | > 5 | 1.8 nM |  |  |
| CCCC[C@H](O[C@@H](Cc1ccccc1)C(=O)N1CCC(OCOC)CC1)C(=O)N[C@@H](CC1CCCCC1)[C@@H](O)C[C@H](C(=O)NCC/N=C(\NC#N)SC)C(C)C | > 5 | > 5 | 9.2 nM |  |  |
| CCCC[C@H](O[C@@H](Cc1ccccc1)C(=O)N1CCC(OCOC)CC1)C(=O)N[C@@H](CC1CCCCC1)[C@@H](O)C[C@H](C(=O)NCCCNC(N)=O)C(C)C |  |  | 2 nM |  |  |
| CCCC[C@H](O[C@@H](Cc1ccccc1)C(=O)N1CCC(OCOC)CC1)C(=O)N[C@@H](CC1CCCCC1)[C@@H](O)C[C@H](C(=O)NCCC(=O)OCC)C(C)C |  |  | 12 nM |  |  |
| CCCC[C@H](O[C@@H](Cc1ccccc1)C(=O)N1CCC(OCOC)CC1)C(=O)N[C@@H](CC1CCCCC1)[C@@H](O)C[C@H](C(=O)NCCNC(N)=S)C(C)C | > 5 | > 5 | 2.2 nM |  |  |
| CCCC[C@H](N[C@@H](Cc1ccccc1)C(=O)N1CCC(OCOC)CC1)C(=O)N[C@@H](CC1CCCCC1)[C@@H](O)C[C@H](C(=O)NCC(=O)O)C(C)C | 2.3 | 2.8 |  | 12 nM |  |
| CCCC[C@H](O[C@@H](Cc1ccccc1)C(=O)N1CCC(OCOC)CC1)C(=O)N[C@@H](CC1CCCCC1)[C@@H](O)C[C@H](C(=O)NCCCNC(N)=NC#N)C(C)C | 4.6 | 4.5 | 1.5 nM |  |  |
| CCCC[C@H](N[C@@H](Cc1ccccc1)C(=O)N1CCC(OCOC)CC1)C(=O)N[C@@H](CC1CCCCC1)[C@@H](O)C[C@H](C(=O)NCCC(=O)OCc1ccccc1)C(C)C |  |  |  | 23 nM |  |
| CCCC[C@H](O[C@@H](Cc1ccccc1)C(=O)N1CCC(OCOC)CC1)C(=O)N[C@@H](CC1CCCCC1)[C@@H](O)C[C@H](C(=O)NCCN)C(C)C |  |  | 3.9 nM |  |  |
| CCCC[C@H](O[C@@H](Cc1ccccc1)C(=O)N1CCC(OCOC)CC1)C(=O)N[C@@H](CC1CCCCC1)[C@@H](O)C[C@H](C(=O)NCCCNC(=O)OCc1ccccc1)C(C)C |  |  | 4.3 nM |  |  |
| CCCC[C@H](O[C@@H](Cc1ccccc1)C(=O)N1CCC(OCOC)CC1)C(=O)N[C@@H](CC1CCCCC1)[C@@H](O)C[C@H](C(=O)NCc1nn[nH]n1)C(C)C |  |  | 8.4 nM |  |  |
| CCCC[C@H](O[C@@H](Cc1ccccc1)C(=O)N1CCC(OCOC)CC1)C(=O)N[C@@H](CC1CCCCC1)[C@@H](O)C[C@H](C(=O)NCCC/N=C(/NC)NC#N)C(C)C | 4.4 | 4.4 | 1.3 nM |  |  |
| CCCC[C@H](O[C@@H](Cc1ccccc1)C(=O)N1CCC(OCOC)CC1)C(=O)N[C@@H](CC1CCCCC1)[C@@H](O)C[C@H](C(=O)NCC(C)(C)N1CCOCC1)C(C)C | > 5 | > 5 | 5.9 nM |  |  |
| CCCC[C@H](N[C@@H](Cc1ccccc1)C(=O)N1CCC(OCOC)CC1)C(=O)N[C@@H](CC1CCCCC1)[C@@H](O)C[C@H](C(=O)NCC[N+]1([O-])CCOCC1)C(C)C |  |  |  | 8.4 nM |  |
| CCCC[C@H](O[C@@H](Cc1ccccc1)C(=O)N1CCC(OCOC)CC1)C(=O)N[C@@H](CC1CCCCC1)[C@@H](O)C[C@H](C(=O)NCC(C)(C)N)C(C)C | 2.7 | 3.5 | 4.7 nM |  |  |
| CCCC[C@H](O[C@@H](Cc1ccccc1)C(=O)N1CCC(OCOC)CC1)C(=O)N[C@@H](CC1CCCCC1)[C@@H](O)C[C@H](C(=O)NCCC(=O)O)C(C)C | 1.9 | 2.8 |  | 6.8 nM |  |
| CCCC[C@H](O[C@@H](Cc1ccccc1)C(=O)N1CCC(OCOC)CC1)C(=O)N[C@@H](CC1CCCCC1)[C@@H](O)C[C@H](C(=O)NCCCNc1nnc(N)[nH]1)C(C)C | 4.3 | 4.2 | 1.7 nM |  |  |
| CCCC[C@H](N[C@@H](Cc1ccccc1)C(=O)N1CCC(OCOC)CC1)C(=O)N[C@@H](CC1CCCCC1)[C@@H](O)C[C@H](C(=O)NCCC(=O)O)C(C)C |  |  |  | 8.4 nM |  |

| SMILES | logD [1] | logD [2] | IC50 [3] | IC50 [4] | also measured |
| --- | --- | --- | --- | --- | --- |
| CCCC[C@H](N[C@@H](Cc1ccccc1)C(=O)N1CCC(OCOC)CC1)C(=O)N[C@@H](CC1CCCCC1)[C@@H](O)C[C@H](C(=O)NCCN)C(C)C |  |  |  | 9.7 nM |  |
| CCCC[C@H](O[C@@H](Cc1ccccc1)C(=O)N1CCC(OCOC)CC1)C(=O)N[C@@H](CC1CCCCC1)[C@@H](O)C[C@H](C(=O)NCCNc1noc(N)n1)C(C)C | 4.5 | 4.4 | 3.1 nM |  |  |
| CCCC[C@H](O[C@@H](Cc1ccccc1)C(=O)N1CCC(OCOC)CC1)C(=O)N[C@@H](CC1CCCCC1)[C@@H](O)C[C@H](C(=O)NCCCCN1CCOCC1)C(C)C |  |  | 3.3 nM |  |  |
| CCCC[C@H](N[C@@H](Cc1ccccc1)C(=O)N1CCC(OCOC)CC1)C(=O)N[C@@H](CC1CCCCC1)[C@@H](O)C[C@H](C(=O)NCCNCCO)C(C)C |  |  |  | 11 nM |  |
| CCCC[C@H](N[C@@H](Cc1ccccc1)C(=O)N1CCC(OCOC)CC1)C(=O)N[C@@H](CC1CCCCC1)[C@@H](O)C[C@H](C(=O)NCCNC(=O)OCc1ccccc1)C(C)C |  |  |  | 17 nM |  |
| CCCC[C@H](O[C@@H](Cc1ccccc1)C(=O)N1CCC(OCOC)CC1)C(=O)N[C@@H](CC1CCCCC1)[C@@H](O)C[C@H](C(=O)NCCCNC(C)=O)C(C)C | 4.3 | 4.3 | 2.4 nM |  |  |
| CCCC[C@H](O[C@@H](Cc1ccccc1)C(=O)N1CCC(OCOC)CC1)C(=O)N[C@@H](CC1CCCCC1)[C@@H](O)C[C@H](C(=O)NCCNC(N)=O)C(C)C |  |  | 2.8 nM |  |  |
| CCCC[C@H](N[C@@H](Cc1ccccc1)C(=O)N1CCC(OCOC)CC1)C(=O)N[C@@H](CC1CCCCC1)[C@@H](O)C[C@H](C(=O)NCC(C)(C)N)C(C)C |  |  |  | 12 nM |  |
| CCCC[C@H](N[C@@H](Cc1ccccc1)C(=O)N1CCC(OCOC)CC1)C(=O)N[C@@H](CC1CCCCC1)[C@@H](O)C[C@H](C(=O)NCCCN)C(C)C | 2.7 | 3.3 |  | 9.5 nM |  |
| CCCC[C@H](N[C@@H](Cc1ccccc1)C(=O)N1CCC(OCOC)CC1)C(=O)N[C@@H](CC1CCCCC1)[C@@H](O)C[C@H](C(=O)NCCCNCCO)C(C)C | 2.9 | 3.5 |  | 7.9 nM |  |
| CCCC[C@H](O[C@@H](Cc1ccccc1)C(=O)N1CCC(OCOC)CC1)C(=O)N[C@@H](CC1CCCCC1)[C@@H](O)C[C@H](C(=O)NCCNC(=O)OCc1ccccc1)C(C)C |  |  | 11 nM |  |  |
| CCCC[C@H](N[C@@H](Cc1ccccc1)C(=O)N1CCC(OCOC)CC1)C(=O)N[C@@H](CC1CCCCC1)[C@@H](O)C[C@H](C(=O)NCC(C)(C)NCCO)C(C)C |  |  |  | 6.3 nM | AUC [5]: 66.3 ng·h/mL; AUC [6]: 477 ng·h/mL; bioavailability [7]: 1%; Cmax [8]: 80 ng/mL; Cmax [9]: 3480 ng/mL |
| CCCC[C@H](N[C@@H](Cc1ccccc1)C(=O)N1CCC(OCOC)CC1)C(=O)N[C@@H](CC1CCCCC1)[C@@H](O)C[C@H](C(=O)NCC(=O)OCc1ccccc1)C(C)C |  |  |  | 21 nM |  |
| CCCC[C@H](O[C@@H](Cc1ccccc1)C(=O)N1CCC(OCOC)CC1)C(=O)N[C@@H](CC1CCCCC1)[C@@H](O)C[C@H](C(=O)NCCCCN)C(C)C |  |  | 4.3 nM |  |  |
| CCCC[C@H](O[C@@H](Cc1ccccc1)C(=O)N1CCC(OCOC)CC1)C(=O)N[C@@H](CC1CCCCC1)[C@@H](O)C[C@H](C(=O)NCCCNCCO)C(C)C | 2.5 | 1.8 | 6 nM |  |  |
| CCCC[C@H](O[C@@H](Cc1ccccc1)C(=O)N1CCC(OCOC)CC1)C(=O)N[C@@H](CC1CCCCC1)[C@@H](O)C[C@H](C(=O)NCCCN)C(C)C | 2.4 | 1.8 | 4.5 nM |  |  |
| CCCC[C@H](O[C@@H](Cc1ccccc1)C(=O)N1CCC(OCOC)CC1)C(=O)N[C@@H](CC1CCCCC1)[C@@H](O)C[C@H](C(=O)NCCNC(C)=O)C(C)C |  |  | 2.6 nM |  |  |
| CCCC[C@H](O[C@@H](Cc1ccccc1)C(=O)N1CCC(OCOC)CC1)C(=O)N[C@@H](CC1CCCCC1)[C@@H](O)C[C@H](C(=O)NCCCNC(=NC#N)SC)C(C)C |  |  |  | 1.3 nM |  |
| CCCC[C@H](O[C@@H](Cc1ccccc1)C(=O)N1CCC(OCOC)CC1)C(=O)N[C@@H](CC1CCCCC1)[C@@H](O)C[C@H](C(=O)NCCCNC(N)=S)C(C)C |  |  | 2.5 nM |  |  |

— ChEMBL document CHEMBL1127457, “Nonpeptide renin inhibitors with good intraduodenal bioavailability and efficacy in dog” (J Med Chem, 1994)
